Screening data as filed in PubChem BioAssay.
MEKK2 WT-MEK5 = raises or lowers MEK5 binding to wildtype human MEKK2 PB1 domain; Q9Y2U5; bead flow cytometry, Alexa488-MEK5 binding to MEKK2 WT; actives lie on both sides; binding response (% of control), % at 10 µM; 290,000 tested, 1.1% active; in the data active = binding response below about 67% or above about 130%; inconclusive = no clear call, values can overlap the other calls; inactive = in between
UBC13 polyUb = blocks human UBC13 polyubiquitin chain formation | P61088 | TR-FRET | inhibition, % at 20 µM | 330,000 tested, 0.47% active | AID 485273; in the data active = inhibition above about 45%, passing the limit was not always enough; inconclusive = no clear call, values can overlap the other calls
Target sequence (P61088 whole entry, looked up): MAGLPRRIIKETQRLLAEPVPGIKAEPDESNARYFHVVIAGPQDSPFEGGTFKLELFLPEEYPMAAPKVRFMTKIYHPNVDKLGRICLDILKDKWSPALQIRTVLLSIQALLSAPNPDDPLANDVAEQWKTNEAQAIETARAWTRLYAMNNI
MEKK2mut PB1 HTS = signal of MEK5 binding to mutant human MEKK2 PB1 domain | percent response, % at 10 µM | bead flow cytometry, Alexa488-MEK5 binding to MEKK2 mutant | 290,000 tested, 0.35% active; in the data active = percent response above about 24%, passing the limit was not always enough
UCH37 DUB inh = blocks the human deubiquitinase UCH37; Q9Y5K5; purified proteasome/UCH37, Ub-AMC cleavage fluorescence; inhibition, % (no concentration beside the values); 330,000 tested, 0.33% active; AID 588478;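 active = mean inhibition over replicate wells above about 20%, limit read from the data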;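 also: 0% = compound-free wells with enzyme and 100% = wells lacking proteasome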
Target sequence (Q9Y5K5 whole entry, looked up): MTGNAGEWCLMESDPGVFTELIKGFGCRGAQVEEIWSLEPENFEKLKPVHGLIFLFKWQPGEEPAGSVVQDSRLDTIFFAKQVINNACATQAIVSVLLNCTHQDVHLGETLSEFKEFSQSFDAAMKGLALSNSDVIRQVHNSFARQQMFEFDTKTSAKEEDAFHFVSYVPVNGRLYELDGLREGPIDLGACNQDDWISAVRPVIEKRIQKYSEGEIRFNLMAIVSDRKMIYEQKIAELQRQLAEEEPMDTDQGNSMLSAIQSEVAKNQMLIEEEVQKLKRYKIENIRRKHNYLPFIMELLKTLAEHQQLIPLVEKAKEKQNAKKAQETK
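Material: Human UCH37 enzyme supplied as purified proteasome complex | Schedule: 30 min preincubation with enzyme, 25 min cleavage at room temperature | Detection: AMC fluorescence 355/460 nm | Measure: % inhibition of Ub-AMC cleavage fluorescence | Controls: Wells without proteasome as full block, compound-free enzyme plus substrate as uninhibited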
MEKK3 PB1 HTS = raises or lowers MEK5 binding to the human MEKK3 PB1 domain | bead-based flow cytometry, Alexa488-MEK5 binding to MEKK3; actives lie on both sides; 0 = blocked by unlabeled MEK5, 100 = vehicle | binding response (% of control), % at 10 µM | 290,000 tested, 1.4% active;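 active = binding response more than 3 SD above or below the average of its plate-row segment, actives on both sides; inconclusive = wells at one plate position flagged as instrument error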;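 also: Alexa488 bead fluorescence after subtracting the streptavidin-only scavenger bead signal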
Apaf-1 inh = blocks human Apaf-1 apoptosome activity. 330,000 tested, 0.71% active. reconstituted apoptosome caspase-3 activity, DEVD-Rh110 fluorescence. AID 489030. inhibition, % at 20 µM. O14727; active = inhibition of at least 40% at 20 µM;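 also: plate controls were DMSO wells for no effect and DEVD-CHO caspase inhibitor wells for full effect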
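Material: cell-free apoptosome with Apaf-1, procaspase-3 and caspase-9; Buffer or medium: Hepes pH 7.5 with detergent and BSA; Reagent: cytochrome c trigger plus (Z-DEVD)2-Rh110 caspase-3 substrate; Times: compound with Apaf-1, dATP, procaspase-3 30 min, then 50 min reaction, room temperature; Technique: Rh110 fluorescence intensity.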
MEKK2wt confirm = raises or lowers MEK5 binding to wildtype human MEKK2, retest | binding response (% of control), % at 10 µM | AID 1892 | 5,900 tested, 2.4% active | bead flow cytometry, Alexa488-MEK5 binding to MEKK2 WT; actives lie on both sides | shares compounds with MEKK3 PB1 HTS; in the data active = binding response below about 16% or above about 210%; inactive = in between
MEKK2mut-MEK5 = signal of MEK5 binding to mutant human MEKK2, retest; shares compounds with MEKK3 PB1 HTS; percent response, % at 10 µM; 5,900 tested, 2% active; bead flow cytometry, Alexa488-MEK5 binding to MEKK2 mutant; in the data active = percent response mostly above about 71%, no sharp cut-off; inactive = mostly below about 38%;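 also: higher means compound restores mutant binding toward wildtype level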
MEKK3-MEK5 inh = confirmation of inhibitors of MEK5 binding to human MEKK3. shares compounds with MEKK3 PB1 HTS. bead flow cytometry, Alexa488-MEK5 binding to MEKK3; hits give low values. binding response (% of control), % at 10 µM. 5,900 tested, 1.8% active. AID 1894;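 active = binding response below 72% of control, or above a set upper limit, though filed actives all read lower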;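 also: 100% = DMSO only wells and 0% = binding blocked by excess unlabeled MEK5; lower values mean stronger disruption of MEK5 binding to MEKK3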
* = called active by the depositor; i = inactive; ? = inconclusive; . = no result given; ! = not active in a repeat; [ ] = remark or other dose. An excerpt weighted towards active compounds, which were near 3% of everything screened.

SMILES	MEKK2 WT-MEK5	UBC13 polyUb	MEKK2mut PB1 HTS	UCH37 DUB inh	MEKK3 PB1 HTS	Apaf-1 inh	MEKK2wt confirm	MEKK2mut-MEK5	MEKK3-MEK5 inh
CC(C)(C)S(=O)(=O)c1cnc(-c2cnccn2)nc1N	114.0	-11.3	29.0	0.0	134.0*	-8.1	94.0	-6.0	98.0
CCCC(C)NC(=O)COc1ccc(Sc2ccc(OCC(=O)NC(C)CCC)cc2)cc1 (centres undefined)	104.0	8.3	0.0	-0.7	137.0*	12.1	100.0	-3.0	96.0
CCCc1nnc(NC(=S)Nc2ccccc2)s1	98.0	17.3	-1.0	-0.3	104.0	4.9	.	.	.
CCCC(C)NC(=O)Cc1ccc(Br)cc1 (centres undefined)	108.0	-0.4	0.0	6.2	140.0*	9.2	102.0	2.0	99.0
COc1ccc(-c2cc(C3CCNCC3)[nH]n2)cc1	154.0*	18.0	22.0	1.5	103.0	12.6	143.0	26.0	109.0
Cn1c(=O)n(Cc2ccc(Cl)cc2)c(=O)c2c1nc1n2CCN1Cc1ccco1	113.0	7.4	5.0	7.0	109.0	18.7	.	.	.
Cc1cc(NN=Cc2ccc(F)cc2)nc(NCc2ccccc2)n1	.	.	.	1.5	.	.	.	.	.
CC1(c2ccncc2)Nc2ccccc2-c2nc3ccccc3n21 (centres undefined)	106.0	-5.6	4.0	-42.3	110.0	11.4	.	.	.
COc1cc(OC)cc(C(=O)Nc2nnc(SCC(=O)NCc3ccco3)s2)c1	105.0	7.1	2.0	5.0	101.0	9.2	.	.	.
O=C1/C(=C/c2ccccc2)NC(=S)N1C(c1ccccc1)c1ccccc1	98.0	-2.0	4.0	0.5	107.0	14.5	.	.	.
COC(=O)C1=C(C)NC(C)=C(C(=O)O[C@@H]2CCCN(Cc3ccccc3)C2)[C@@H]1c1cccc([N+](=O)[O-])c1	145.0*	18.8	10.0	1.7	111.0	27.1	120.0	9.0	106.0
Cc1ccc(-n2c(O)c(C=NCc3ccccn3)c3ccccc3c2=O)cc1	106.0	-10.8	0.0	1.1	129.0*	6.4	92.0	-9.0	94.0
CCOc1ccc(N2C(=O)CC(SCC(=O)O)C2=O)cc1 (centres undefined)	95.0	6.7	0.0	.	99.0	-5.6	.	.	.
CCCCCCC(=O)N=Nc1c(O)[nH]c2ccc([N+](=O)[O-])cc12	98.0	0.0	-1.0	1.1	99.0	-7.6	.	.	.
Cn1c(COc2ccccc2O)[n+](C)c2ccccc21	116.0	4.3	15.0	-0.7	109.0	-1.1	.	.	.
CCc1ccc(Nc2n[n+](-c3ccccc3)c(-c3ccc(OCc4ccccc4)cc3)s2)cc1	220.0*	-35.0	107.0*	5.3	111.0	21.6	209.0*	82.0*	114.0
CCN(CC)CCCN(C(=O)c1ccco1)c1nc(-c2ccc(Cl)cc2)cs1	169.0*	16.1	39.0*	6.4	108.0	25.8	158.0	29.0	108.0
COC(=O)c1ccc(NC(=O)CSc2nnc(COc3ccccc3)n2C)cc1	120.0	-3.0	24.0*	-1.0	113.0	8.5	99.0	3.0	105.0
CCCCCOc1ccc(C(=O)NCCC(=O)NCCCC(=O)OCC)cc1	107.0	4.7	3.0	3.8	106.0	-3.4	.	.	.
Cn1c(=O)c2[nH]c(CCCCCCCCc3nc4ccccc4[nH]3)nc2n(C)c1=O	.	.	.	-0.6	.	.	.	.	.
COc1ccc(CC(=O)N2N=C(C)CC2(O)c2cccnc2)cc1OC (centres undefined)	100.0	12.6	-1.0	0.1	128.0*	0.9	103.0	-4.0	103.0
CCc1ccccc1NC(=O)Nc1ccsc1C(=O)OC	104.0	0.4	4.0	0.4	108.0	6.9	.	.	.
C=CCc1ccc(OCC(O)CN2CCCCC2C)c(OC)c1 (centres undefined)	136.0*	17.9	42.0*	5.9	104.0	-9.8	123.0	15.0	101.0
COc1ccc(-c2cc(CCCC(=O)NCCc3ccccc3)no2)cc1	-15.0*[inhibitor]	-10.6	-26.0	5.0	0.0*[inhibitor]	1.6	100.0	-3.0	104.0
COC(=O)CCC(=O)Nc1ccc(S(=O)(=O)N2CCc3ccccc32)cc1	104.0	0.0	4.0	1.2	104.0	6.7	.	.	.
SMILES	MEKK2 WT-MEK5	UBC13 polyUb	MEKK2mut PB1 HTS	UCH37 DUB inh	MEKK3 PB1 HTS	Apaf-1 inh	MEKK2wt confirm	MEKK2mut-MEK5	MEKK3-MEK5 inh
CCC(=O)N1CC2(C)CN(C(=O)CC)CC(C)(C1)C2	122.0	7.6	8.0	1.2	129.0*	0.8	100.0	-3.0	101.0
O=C(O)/C=C/C(=O)Nc1cccc2cccnc12	103.0	-4.4	4.0	5.0	100.0	5.2	.	.	.
CCc1nccn1-c1cc(C(C)(C)C)nc2c(-c3ccc(Cl)cc3)cnn12	110.0	-6.3	1.0	-9.5	151.0*	29.3	102.0	0.0	99.0
CCOc1cc(NC(=S)NCC2CCCO2)c(OCC)cc1NC(=O)c1ccc(OC)cc1 (centres undefined)	106.0	1.3	1.0	0.9	130.0*	23.4	96.0	-1.0	103.0
CCOC(=O)C1=C(CN2CCOCC2)NC(=O)NC1c1cc(C)ccc1C (centres undefined)	102.0	1.3	1.0	1.2	96.0	-16.0	.	.	.
C=CCNC(=S)Nc1ccccc1	77.0	-2.4	-13.0	1.1	79.0*[inhibitor]	-3.3	99.0	-6.0	98.0
Cc1ccccc1Nc1nc(NCc2ccco2)c2ccccc2n1	149.0*	25.9	35.0	-51.0	104.0	8.1	169.0	55.0	104.0
Cc1cc(OCC(O)CN2CCN(CCO)CC2)ccc1C(C)C (centres undefined)	100.0	4.8	-3.0	5.4	96.0	-2.4	.	.	.
CCCCC(=O)NCCNc1nc2c(c(=O)n(C)c(=O)n2C)n1Cc1ccccc1	2.0*[inhibitor]	-6.4	-14.0	0.3	2.0*[inhibitor]	8.0	109.0	5.0	104.0
Cc1c(Cl)cnc(NC(=O)COC(=O)Cc2coc3ccc4ccccc4c23)c1Cl	102.0	6.2	0.0	-21.1	131.0*	15.8	80.0	-14.0	84.0
